Experiments:
Phosphodiesterase 4 [1] = target: T1, Phosphodiesterase 4 (Homo sapiens, UniProt P27815+Q08499+Q07343+Q08493); assay: In vitro inhibition of PDE-IV isolated from guinea pig ventricle at 10 uM.; assay type: protein assay; conditions: Cavia porcellus, target entry is the homologue from another species
[2] = target: cGMP-specific 3',5'-cyclic phosphodiesterase (Homo sapiens) (UniProt O76074); assay: In vitro inhibition of PDE-V isolated from porcine pulmonary artery at 10 uM.; conditions: Sus scrofa, target entry is the homologue from another species
Phosphodiesterase 3 [3] = target: T2, Phosphodiesterase 3 (Homo sapiens, UniProt Q14432+Q13370); assay: Percentage inhibition against PDE-III (phosphodiesterase III) in guinea pig ventricle at 10 uM; assay type: protein assay; conditions: Cavia porcellus, target entry is the homologue from another species
Phosphodiesterase 4 [4] = target: T1, Phosphodiesterase 4; assay: In vitro inhibition of PDE-IV isolated from guinea pig ventricle.; assay type: protein assay, Cavia porcellus; conditions: target entry is the homologue from another species
Method in brief: (§1)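 PDE III and PDE IV were each prepared from guinea pig ventricle by anion-exchange chromatography. Activity was measured by the boronate column method with 1 μM cAMP as substrate.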

Phosphodiesterase 3 [5] = target: T2, Phosphodiesterase 3; assay: Effective dose against PDE-III for increase in contractility following administration to anaesthetised dogs; conditions: Canis lupus familiaris; target entry is the homologue from another species
Phosphodiesterase 3 [6] = target: T2, Phosphodiesterase 3; assay: Percent inhibition of PDE 3 (phosphodiesterase III) from guinea pig ventricle at 10 uM (or 100 uM); assay type: protein assay; conditions: Cavia porcellus, target entry is the homologue from another species
Phosphodiesterase 3 [7] = target: T2, Phosphodiesterase 3; assay: Inhibition of PDE 3 (phosphodiesterase III) from guinea pig ventricle; assay type: protein assay, Cavia porcellus; conditions: target entry is the homologue from another species; method in brief: as §1
Phosphodiesterase 3 [8] = target: T2, Phosphodiesterase 3; assay: Relative positive inotropic activity (ED50) and PDE 3 inhibition (IC50); assay type: protein assay; conditions: Cavia porcellus
Phosphodiesterase 4 [9] = target: T1, Phosphodiesterase 4; assay: In vitro inhibition of PDE-IV isolated from guinea pig ventricle at 100 uM.; assay type: protein assay; conditions: Cavia porcellus, target entry is the homologue from another species
[10] = tested on: cGMP-specific 3',5'-cyclic phosphodiesterase (Sus scrofa); assay: In vitro inhibition of PDE-V isolated from porcine pulmonary artery at 100 uM.
Phosphodiesterase 4 [11] = target: T1, Phosphodiesterase 4; assay: In vitro inhibition of PDE-IV isolated from guinea pig ventricle; Not determined.; assay type: protein assay; conditions: Cavia porcellus; target entry is the homologue from another species; concentration not given here; method in brief: as §1

Row | Compound | inhibition (Phosphodiesterase 4 [1]) [%] | inhibition (Phosphodiesterase 3 [3]) [%] | IC50 (Phosphodiesterase 4 [4]) [µM] | also measured
1 | CC(C)(C)Oc1ccccc1-c1nc2ccc[nH]c-2n1 | 0 | 0 | – | inhibition [2]: 29%
2 | OCCCOc1ccccc1-c1nc2ccc[nH]c-2n1 | 30 | 0 | – | –
3 | ClCCCOc1ccccc1-c1nc2ccc[nH]c-2n1 | – | 7 | 9 | –
4 | c1ccc(COc2ccccc2-c2nc3ccc[nH]c-3n2)cc1 | – | 0 | 8 | –
5 | CCCCOc1ccccc1-c1nc2ccc[nH]c-2n1 | – | 0 | 6 | –
6 | Cc1[nH]c(=O)c(C#N)cc1-c1ccncc1 | – | – | – | ED50 (Phosphodiesterase 3 [5]): 0.037 mg/kg
7 | CCCOc1ccccc1-c1cn2cccnc2n1 | 16 | 2 | – | –
8 | CCCCCOc1ccccc1-c1nc2ccc[nH]c-2n1 | – | 0 | 6 | –
9 | CCCSc1ccccc1-c1nc2ccc[nH]c-2n1 | 21 | 0 | – | –
10 | COc1cc([S+](C)[O-])ccc1-c1nc2cccnc2[nH]1 (stereo not given) | – | – | – | ED50 (Phosphodiesterase 3 [5]): 0.3 mg/kg; inhibition (Phosphodiesterase 3 [6]): 2%
11 | COc1ccccc1-c1nc2cc[nH]cc-2n1 | 20 | 6 | – | –
12 | CC1(C)C(=O)Nc2ccc(C3=NNC(=O)CC3)cc21 [INDOLIDAN] | – | – | – | IC50 (Phosphodiesterase 3 [7]): 0.08 µM; ED50 (Phosphodiesterase 3 [5]): 0.007 mg/kg; Ratio (Phosphodiesterase 3 [8]): 0.01
13 | CNCCCOc1ccccc1-c1nc2ccc[nH]c-2n1 | 5 | 0 | – | inhibition [2]: 12%
14 | CC(=O)Oc1ccccc1-c1nc2ccc[nH]c-2n1 | 0 | 2 | – | –
15 | Oc1ccccc1-c1nc2ccc[nH]c-2n1 | 0 | 15 | – | –
16 | CCCOc1ccccc1-c1nc2ccc[nH]c-2n1 | – | 0 | 11 | –
17 | COc1cc([S+](C)[O-])ccc1-c1nc2cnccc2[nH]1 (stereo not given) [ISOMAZOLE] | – | – | – | IC50 (Phosphodiesterase 3 [7]): 42 µM; ED50 (Phosphodiesterase 3 [5]): 0.03 mg/kg; inhibition (Phosphodiesterase 4 [9]): 2%; inhibition (Phosphodiesterase 3 [6]): 23%; Ratio (Phosphodiesterase 3 [8]): 1.4
18 | O=C1CCC(c2ccc(-n3ccnc3)cc2)=NN1 | – | – | – | ED50 (Phosphodiesterase 3 [5]): 0.05 mg/kg
19 | c1c[nH]c2nc(-c3ccccc3OCC3CC3)nc-2c1 | – | 15 | 37 | –
20 | CN(C)CCCOc1ccccc1-c1nc2ccc[nH]c-2n1 | 7 | 8 | – | inhibition [10]: 47%
21 | CC(C)COc1ccccc1-c1nc2ccc[nH]c-2n1 | – | – | 3 | –
22 | CCCCCOc1ccccc1-c1nc2cc[nH]cc-2n1 | 50 | 20 | – | –
23 | CCCNc1ccccc1-c1nc2ccc[nH]c-2n1 | 11 | 0 | – | –
24 | OCCOc1ccccc1-c1nc2ccc[nH]c-2n1 | 14 | 2 | – | –
25 | CCOc1ccccc1-c1nc2ccc[nH]c-2n1 | 23 | 15 | – | –
26 | O=[N+]([O-])c1ccccc1-c1nc2ccc[nH]c-2n1 | 4 | 0 | – | inhibition [2]: 13%
27 | CCCOc1ccccc1-c1nc2[nH]nnc2c(=O)[nH]1 | 13 | 14 | – | –
28 | c1c[nH]c2nc(-c3ccccc3OC3CCCC3)nc-2c1 | – | 12 | 19 | –
29 | CCCCCCOc1ccccc1-c1nc2ccc[nH]c-2n1 | – | 0 | 16 | –
30 | COc1ccccc1-c1nc2ccc[nH]c-2n1 | – | 13 | – | inhibition (Phosphodiesterase 4 [11]): 1%
